The results in this text go back to ChEMBL document CHEMBL1821727, “Design, synthesis, and pharmacological evaluation of novel hybrid compounds to treat sickle cell disease symptoms” (J Med Chem, 2011).

The term inhibition in vivo denotes the drop in the measured response relative to a control, in per cent.

For data set [1], the system named is Mus musculus. Kind of data set: Antiinflammatory activity in Swiss albino mouse assessed as inhibition of capsaicin-induced ear edema at 300 umol/kg, po administered 1 hr before capsaicin challenge measured after 30 mins relative to control. Format: functional. The method in brief: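 Female Swiss mice, 8 weeks old, groups of six; oral dosing at 300 μmol/kg as suspension in arabic gum, vehicle controls 10 mL/kg po; left ear given acetone. Killed 30 min after capsaicin; 7 mm ear punches weighed, edema = treated right minus untreated left ear weight; % inhibition vs vehicle control; mean ± SEM, n = 8, ANOVA/Dunnett.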

Data set [2] in a line: Antiinflammatory activity in knockout-transgenic sickle cell mouse monocytes assessed as inhibition of LPS-induced TNFalpha production at 300 uM administered 30 mins before LPS challenge […]. The data set is classed as functional, Monocyte.
Another data set deals with Blood. Kind of data set: Genotoxicity in mouse peripheral blood by micronucleus test. Format: toxicity, tissue-based.
Data set [3] can be described thus: Antiinflammatory activity in knockout-transgenic sickle cell mouse monocytes assessed as inhibition of LPS-induced TNFalpha production at 100 uM administered 30 mins before LPS challenge […]. The data set is classed as functional, Monocyte.
For data set [4], the system named is Salmonella typhimurium. In words: Mutagenic activity in Salmonella Typhimurium TA102 preincubated for 20 to 30 mins. To be noted: salmonella enterica subsp. enterica serovar typhimurium. Format: toxicity, organism-based.
Data set [5] has as its system Salmonella typhimurium. In words: Mutagenic activity in Salmonella Typhimurium TA100 preincubated for 20 to 30 mins. To be noted: salmonella enterica subsp. enterica serovar typhimurium. Format: toxicity, organism-based.
The test system of data set [6] is Mus musculus. In words: Antiinflammatory activity in Swiss albino mouse peritonitis model assessed as reduction in thioglycollate-induced of leukocyte migration at 300 umol/kg, po administered 1 hr before thioglycollate challenge measured after 4 hrs. Format: functional, organism-based. The method in brief:
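Mice dosed at 300 μmol/kg po in arabic gum, then 1 h later given 1 mL 3% thioglycollate ip. Killed at 4 h, peritoneum washed with 1.5 mL cold PBS; exudate cells recovered and total cells counted in Neubauer chamber; exudate >98% neutrophils. Mean ± SEM, at least six animals, ANOVA/Dunnett vs vehicle.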

Data set [7] has as its system Mus musculus. In words: Antinociceptive activity in Swiss albino mouse assessed as reduction in acetic acid-induced abdominal constrictions at 100 umol/kg, po administered 1 hr before acetic acid challenge measured for 20 mins relative to control. Format: functional, Abdomen. Further details: scale not given: the % may be the effect or the level left. The method in brief:
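Constrictions counted for 20 min starting 10 min after injection; % inhibition vs vehicle group; mean ± SEM, 10 animals per group, Student's t test.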

Data set [8] in a line: Antiinflammatory activity in knockout-transgenic sickle cell mouse monocytes assessed as TNFalpha level at 100 uM administered 30 mins before LPS challenge measured after […] by ELISA. Format: functional, Monocyte. The essentials: (§1)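 Blood drawn by intracardiac puncture from anesthetized adult knockout-transgenic sickle cell mice; mononuclear cells isolated on Ficoll, adhered 2 h in DMEM + 10% calf serum (5% CO2, 37 °C), monocyte purity >90% by May-Giemsa. Compounds (100 or 300 μM; dexamethasone 1 μM) added 30 min before LPS 1 μg/mL; supernatant TNFα by ELISA after 20 h. Mean ± SEM, N ≥ 4 experiments.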
(In an ELISA, binding on a coated surface is turned into a signal by an enzyme label.)

Data set [9] in a line: Antiinflammatory activity in knockout-transgenic sickle cell mouse monocytes assessed as TNFalpha level at 300 uM administered 30 mins before LPS challenge measured after […] by ELISA. The data set is classed as functional, Monocyte. The method in brief: as §1
Data set [10] is described as follows: Antiinflammatory activity in knockout-transgenic sickle cell mouse monocytes assessed as inhibition of LPS-induced TNFalpha production at 1 uM administered 30 mins before LPS challenge […]. The data set is classed as functional, Monocyte.

Molecules are shown by their SMILES. Active and inactive are the calls of the source. No cut-off for these calls is given here.

As for `O=C1c2ccccc2C(=O)N1c1ccc(CO[N+](=O)[O-])cc1`, the inhibition in vivo at 300 µmol/kg with Mus musculus [1] turned out to be 43%. For the same compound, the “inhibition (INH)” value in data set [2] was 84%; in [3] it was 67%. The Activity entry with Blood is reported as “Non-toxic”; with Salmonella typhimurium [4], “Non-toxic”; in the data set on Salmonella typhimurium [5] it was “Non-toxic”; in the data set with Mus musculus [7], 66%. In addition, the result in the data set with Mus musculus [6] was Active.
In the case of `Cc1c(N(C)CS(=O)(=O)O)c(=O)n(-c2ccccc2)n1C`, in the data set on Mus musculus [7] (Abdomen), the result was inactive.
With `O=C1CCC(N2C(=O)c3ccccc3C2=O)C(=O)N1CO[N+](=O)[O-]` (stereo unspecified), the inhibition in vivo at 300 µmol/kg in the data set with Mus musculus [1] was 43%. The Activity entry in the data set on Blood, in the data set with Salmonella typhimurium [4] and with Salmonella typhimurium [5] was “Non-toxic” each time. The outcome in the data set on Mus musculus [6] was Active.
Consider `NC(=O)NO` [HYDROXYUREA], for which the values for the Activity in data set [8] and in [9] were 463.3 pg/mL and 579.8 pg/mL, respectively.
Regarding `O=C1c2ccccc2C(=O)N1CCO[N+](=O)[O-]`, the inhibition in vivo at 300 µmol/kg in the data set with Mus musculus [1] was determined as 43%. In addition, the Activity entry in the data set with Blood is given as “Non-toxic”; in the data set with Salmonella typhimurium [4], “Non-toxic”; in the data set on Salmonella typhimurium [5], “Non-toxic”; in the data set on Mus musculus [7] it was 25%. Besides, in the data set on Mus musculus [6], the outcome was Active.
As for `O=C1c2ccccc2C(=O)N1CO[N+](=O)[O-]`, in the data set with Mus musculus [1], the inhibition in vivo at 300 µmol/kg came to 43%. The Activity entry in the data set with Blood, with Salmonella typhimurium [4] and in the data set with Salmonella typhimurium [5] was “Non-toxic” each time. For the same compound, the outcome in the data set with Mus musculus [6] was Active.
In the case of `O=C1c2ccccc2C(=O)N1c1ccc(CCO[N+](=O)[O-])cc1`, in the data set on Mus musculus [1], the inhibition in vivo at 300 µmol/kg amounted to 43%. Also, the Activity result in the data set on Blood, with Salmonella typhimurium [4] and in the data set on Salmonella typhimurium [5] was “Non-toxic” each time. For the same compound, the outcome in the data set with Mus musculus [6] was Active.
As for `C[C@@H]1C[C@H]2[C@@H]3CCC4=CC(=O)C=C[C@]4(C)[C@@]3(F)[C@@H](O)C[C@]2(C)[C@@]1(O)C(=O)CO` [DEXAMETHASONE], the “inhibition (INH)” value in data set [10] is 83%.
For the compound `COc1ccc2c(c1)c(CC(=O)O)c(C)n2C(=O)c1ccc(Cl)cc1`, in the data set on Mus musculus [1], the inhibition entry was “Active”.
For the compound `O=C1c2ccccc2C(=O)N1c1cccc(CO[N+](=O)[O-])c1`, the inhibition in vivo at 300 µmol/kg in the data set on Mus musculus [1] was 65%. The “inhibition (INH)” value in data set [2] was 91%; in data set [3], 45%. Also, the Activity entry with Blood, with Salmonella typhimurium [4] and with Salmonella typhimurium [5] was “Non-toxic” throughout. The outcome with Mus musculus [6] was Active.
